Measurements taken from ChEMBL document CHEMBL1134836, “Design, synthesis, and biological evaluation of a series of lavendustin A analogues that inhibit EGFR and Syk tyrosine kinases, as well as tubulin polymerization” (J Med Chem, 2001).

How the values were obtained:
DU-145 = test: In vitro cytotoxicity against human prostate DU-145 cells.; type: functional
UACC-62 = test: In vitro cytotoxicity against human melanoma UACC-62 cells.; type: functional
MCF7 = test: Inhibition of DNA synthesis in MCF-7 cells.; type: functional, cell-based; settings: Homo sapiens
Method in brief: (§1)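 Cells seeded at 10^5/well and grown 24 h at 37 °C, then given inhibitor in DMSO at 3-5 concentrations, 3-4 wells each, for 48 h. [3H]thymidine pulse for 2 h. TCA-precipitated label solubilized in perchloric acid and counted.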

SF-539 = test: In vitro cytotoxicity against human CNS SF-539 cells.; type: functional
OVCAR-3 = test: In vitro cytotoxicity against human ovarian OVCAR-3 cells.; type: functional
SN12C = test: In vitro cytotoxicity against human renal SN12C cells.; type: functional
MCF-10A = test: Inhibition of DNA synthesis in MCF-10A cells.; type: functional, cell-based; settings: Homo sapiens; method in brief: as §1
HCT-116 = test: In vitro cytotoxicity against human colon HCT116 cell culture.; type: functional
Cancer cell lines = test: Mean graph mid point (MGM) for growth inhibition of all human cancer cell lines successfully tested; type: functional
MDA-MB-435 = test: In vitro cytotoxicity against human breast MDA-MB-435 cells.; type: functional
[1] = target: Tyrosine-protein kinase SYK (Homo sapiens, UniProt P43405); test: In vitro inhibition of Syk protein tyrosine kinase; type: functional
Method in brief: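 Full-length GST-Syk from baculovirus-infected Sf9 cell lysates, held on glutathione-agarose. Stopped with 10 mM EDTA, beads washed, read by scintillation counting. IC50 determined graphically against DMSO control.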

[2] = target: Epidermal growth factor receptor (Mus musculus, UniProt Q01279); test: Inhibition of epidermal growth factor receptor phosphorylation in BaF3 mouse lymphoid cells.; type: cell-based
Epidermal growth factor receptor, sequence (Q01279 whole entry): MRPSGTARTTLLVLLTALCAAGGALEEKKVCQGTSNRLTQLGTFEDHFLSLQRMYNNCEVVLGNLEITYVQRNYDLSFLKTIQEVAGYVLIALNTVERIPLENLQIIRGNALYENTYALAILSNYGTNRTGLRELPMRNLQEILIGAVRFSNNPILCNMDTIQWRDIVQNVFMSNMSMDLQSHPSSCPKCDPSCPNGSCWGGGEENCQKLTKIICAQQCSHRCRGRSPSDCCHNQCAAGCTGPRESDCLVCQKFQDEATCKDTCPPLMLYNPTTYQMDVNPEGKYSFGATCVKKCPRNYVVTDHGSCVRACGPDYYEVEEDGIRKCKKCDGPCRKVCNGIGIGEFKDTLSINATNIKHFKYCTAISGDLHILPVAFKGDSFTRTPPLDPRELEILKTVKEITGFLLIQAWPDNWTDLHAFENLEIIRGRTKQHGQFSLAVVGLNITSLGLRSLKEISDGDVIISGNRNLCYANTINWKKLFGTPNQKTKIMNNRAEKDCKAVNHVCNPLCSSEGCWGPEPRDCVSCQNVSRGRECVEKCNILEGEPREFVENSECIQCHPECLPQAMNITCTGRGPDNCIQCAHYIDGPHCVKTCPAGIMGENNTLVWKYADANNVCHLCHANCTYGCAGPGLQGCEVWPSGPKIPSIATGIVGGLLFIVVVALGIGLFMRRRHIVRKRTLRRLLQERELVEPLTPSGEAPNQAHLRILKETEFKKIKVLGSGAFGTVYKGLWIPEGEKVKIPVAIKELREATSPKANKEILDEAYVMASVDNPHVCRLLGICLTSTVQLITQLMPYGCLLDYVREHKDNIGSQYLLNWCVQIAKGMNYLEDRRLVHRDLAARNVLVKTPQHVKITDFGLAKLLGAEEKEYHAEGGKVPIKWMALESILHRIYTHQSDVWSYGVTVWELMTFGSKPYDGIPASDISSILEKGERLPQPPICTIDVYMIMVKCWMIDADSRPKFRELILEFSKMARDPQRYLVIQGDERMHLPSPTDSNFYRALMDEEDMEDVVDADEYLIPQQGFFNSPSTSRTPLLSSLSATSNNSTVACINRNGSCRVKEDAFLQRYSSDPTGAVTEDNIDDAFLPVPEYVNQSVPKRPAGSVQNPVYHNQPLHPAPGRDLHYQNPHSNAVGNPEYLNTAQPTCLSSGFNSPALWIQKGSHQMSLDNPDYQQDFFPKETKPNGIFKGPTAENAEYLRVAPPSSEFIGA
Method in brief: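 BaF3/EGFR cells serum-starved 24 h, then about 10^7 cells/mL treated 2 h at 37 °C with inhibitor at 3-5 concentrations. Chilled 20 min, then given EGF 100 ng/mL for 7 min on ice. Lysates precipitated on concanavalin A beads, run on SDS/PAGE, and immunoblotted with antiphosphotyrosine using ECL detection.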

Tubulin beta chain = Tubulin beta chain (Bos taurus, UniProt Q6B856); test: Inhibition of bovine tubulin polymerization
Tubulin beta chain, sequence (Q6B856 whole entry): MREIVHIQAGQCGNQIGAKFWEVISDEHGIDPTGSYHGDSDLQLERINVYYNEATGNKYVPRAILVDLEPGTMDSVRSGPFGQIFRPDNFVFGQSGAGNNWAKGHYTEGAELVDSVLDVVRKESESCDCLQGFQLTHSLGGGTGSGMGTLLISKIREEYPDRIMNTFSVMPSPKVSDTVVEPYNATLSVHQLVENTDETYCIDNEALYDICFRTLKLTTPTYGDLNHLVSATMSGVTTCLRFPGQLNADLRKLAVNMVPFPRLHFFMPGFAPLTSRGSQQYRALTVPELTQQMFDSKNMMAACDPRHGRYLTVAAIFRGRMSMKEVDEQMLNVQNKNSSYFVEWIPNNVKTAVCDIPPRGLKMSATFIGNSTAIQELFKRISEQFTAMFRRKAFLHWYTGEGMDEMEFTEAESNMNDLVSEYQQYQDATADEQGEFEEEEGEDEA
Method in brief: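 Electrophoretically homogeneous bovine brain tubulin. Polymerization followed spectrophotometrically with a temperature jump from 2-4 °C to 30 °C.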

HOP-62 = test: In vitro cytotoxicity against human lung HOP-62 cells.; type: functional
CCRF-CEM = test: Cytotoxic effect on human leukemia CCRF-CEM cells; type: functional

Structure (SMILES): O=C(NCCc1ccccc1)c1cccc(NCc2cc(O)ccc2O)c1
- GI50 (DU-145): 17 µM
- GI50 (UACC-62): 13 µM
- IC50 (MCF7): 5 µM
- GI50 (SF-539): 15 µM
- GI50 (OVCAR-3): 2.8 µM
- GI50 (SN12C): 13 µM
- IC50 (MCF-10A): 6 µM
- GI50 (HCT-116): 16 µM
- MGM (Cancer cell lines): 12.1 µM
- GI50 (MDA-MB-435): 15 µM
- IC50 [1]: > 100 µM
- IC50 [2]: 500 µM
- IC50 (Tubulin beta chain): 6.9 µM
- GI50 (HOP-62): 3.8 µM
- GI50 (CCRF-CEM): 4.4 µM

Structure (SMILES): O=C(NCCc1ccc(Cl)cc1)c1cc(NCc2cc(O)ccc2O)ccc1O
- GI50 (DU-145): 16 µM
- GI50 (UACC-62): 13 µM
- IC50 (MCF7): 13 µM
- GI50 (SF-539): 8.4 µM
- GI50 (OVCAR-3): 5.9 µM
- GI50 (SN12C): 9.8 µM
- IC50 (MCF-10A): 9 µM
- GI50 (HCT-116): 15 µM
- MGM (Cancer cell lines): 10 µM
- GI50 (MDA-MB-435): 20 µM
- IC50 [1]: 25 µM
- IC50 [2]: 46 µM
- IC50 (Tubulin beta chain): 3.2 µM
- GI50 (HOP-62): 17 µM
- GI50 (CCRF-CEM): 1.6 µM

Structure (SMILES): O=C(NCc1ccccc1)c1cc(NCc2cc(O)ccc2O)ccc1O
- GI50 (DU-145): 16 µM
- GI50 (UACC-62): 15 µM
- IC50 (MCF7): 17 µM
- GI50 (SF-539): 21 µM
- GI50 (OVCAR-3): 21 µM
- GI50 (SN12C): 12 µM
- IC50 (MCF-10A): 17 µM
- GI50 (HCT-116): 17 µM
- MGM (Cancer cell lines): 15.5 µM
- GI50 (MDA-MB-435): 30 µM
- IC50 [1]: 25 µM
- IC50 [2]: 8 µM
- IC50 (Tubulin beta chain): 3.2 µM
- GI50 (HOP-62): 23 µM
- GI50 (CCRF-CEM): 3.2 µM

Structure (SMILES): O=C(NC1CCc2ccccc2C1)c1cc(NCc2cc(O)ccc2O)ccc1O (stereo not given)
- GI50 (DU-145): 17 µM
- GI50 (UACC-62): 14 µM
- IC50 (MCF7): 10 µM
- GI50 (SF-539): 2.7 µM
- GI50 (OVCAR-3): 7.9 µM
- GI50 (SN12C): 18 µM
- IC50 (MCF-10A): 6 µM
- GI50 (HCT-116): 16 µM
- MGM (Cancer cell lines): 11.2 µM
- GI50 (MDA-MB-435): 9.2 µM
- IC50 [1]: 8 µM
- IC50 [2]: 4 µM
- IC50 (Tubulin beta chain): 5.3 µM
- GI50 (HOP-62): 17 µM
- GI50 (CCRF-CEM): 1.4 µM

Structure (SMILES): CCCCCCCCCCCCNC(=O)c1cc(NCc2cc(O)ccc2O)ccc1O
- GI50 (DU-145): 11 µM
- GI50 (UACC-62): 3.2 µM
- IC50 (MCF7): 1 µM
- GI50 (SF-539): 20 µM
- GI50 (OVCAR-3): 1.9 µM
- GI50 (SN12C): 2.6 µM
- IC50 (MCF-10A): 3 µM
- GI50 (HCT-116): 2.1 µM
- MGM (Cancer cell lines): 2.7 µM
- GI50 (MDA-MB-435): 3.2 µM
- IC50 [1]: 50 µM
- IC50 [2]: 35 µM
- IC50 (Tubulin beta chain): > 40 µM
- GI50 (HOP-62): 3.8 µM
- GI50 (CCRF-CEM): 0.34 µM

Structure (SMILES): COc1ccc(CCNC(=O)c2cc(NCc3cc(O)ccc3O)ccc2O)cc1
- GI50 (DU-145): 21 µM
- GI50 (UACC-62): 14 µM
- IC50 (MCF7): 14 µM
- GI50 (SF-539): 16 µM
- GI50 (OVCAR-3): 5.5 µM
- GI50 (SN12C): 72 µM
- IC50 (MCF-10A): 11 µM
- GI50 (HCT-116): 23 µM
- MGM (Cancer cell lines): 15.4 µM
- GI50 (MDA-MB-435): 16 µM
- IC50 [1]: 50 µM
- IC50 [2]: > 100 µM
- IC50 (Tubulin beta chain): 4.2 µM
- GI50 (HOP-62): 12 µM
- GI50 (CCRF-CEM): 3.2 µM

Structure (SMILES): O=C(NCCc1ccccc1)c1ccc(NCc2cc(O)ccc2O)cc1
- GI50 (DU-145): 14 µM
- GI50 (UACC-62): 9.4 µM
- IC50 (MCF7): 3 µM
- GI50 (SF-539): 8.5 µM
- GI50 (OVCAR-3): 2.7 µM
- GI50 (SN12C): 7.4 µM
- IC50 (MCF-10A): 7 µM
- GI50 (HCT-116): 7.4 µM
- MGM (Cancer cell lines): 6.4 µM
- GI50 (MDA-MB-435): 5.1 µM
- IC50 [1]: 5 µM
- IC50 [2]: > 200 µM
- IC50 (Tubulin beta chain): 4.9 µM
- GI50 (HOP-62): 13 µM
- GI50 (CCRF-CEM): 0.59 µM

Structure (SMILES): O=C(NCCCc1ccccc1)c1ccc(NCc2cc(O)ccc2O)cc1
- GI50 (DU-145): 13 µM
- GI50 (UACC-62): 7.9 µM
- IC50 (MCF7): 0.4 µM
- GI50 (SF-539): 3.4 µM
- GI50 (OVCAR-3): 3 µM
- GI50 (SN12C): 3.2 µM
- IC50 (MCF-10A): 3 µM
- GI50 (HCT-116): 6.4 µM
- MGM (Cancer cell lines): 5.3 µM
- GI50 (MDA-MB-435): 5.8 µM
- IC50 [1]: 35 µM
- IC50 [2]: 33 µM
- IC50 (Tubulin beta chain): 5.7 µM
- GI50 (HOP-62): 16 µM
- GI50 (CCRF-CEM): 0.83 µM

Structure (SMILES): O=C(NCCCc1ccccc1)c1cc(NCc2cc(O)ccc2O)ccc1O
- GI50 (DU-145): 8.4 µM
- GI50 (UACC-62): 14 µM
- IC50 (MCF7): 2 µM
- GI50 (SF-539): 16 µM
- GI50 (OVCAR-3): 6.5 µM
- GI50 (SN12C): 15 µM
- IC50 (MCF-10A): 2 µM
- GI50 (HCT-116): 24 µM
- MGM (Cancer cell lines): 13.2 µM
- GI50 (MDA-MB-435): 18 µM
- IC50 [1]: 28 µM
- IC50 [2]: 1 µM
- IC50 (Tubulin beta chain): 5 µM
- GI50 (HOP-62): 22 µM
- GI50 (CCRF-CEM): 2.4 µM
